Assays:
Amaranthus retroflexus [1] = assay: Herbicidal activity against Amaranthus retroflexus assessed as growth inhibition at 150 g ai/ha applied as post-emergence treatment under green house conditions measured 15 days post compound treatment; format: functional; conditions: 360 h, read-out: GI
Method in brief: (§1)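 Post-emergence spray on pot-grown dicot weeds at the two-leaf stage in a greenhouse. Clay soil: pH 6.5, 1.6% organic matter, 37.3% clay, CEC 12.1 cmol/kg. Formulation: 100 g/L DMF/TW-80 emulsified concentrate, water-diluted to 150 g ai/ha. Untreated and DMF solvent controls. Visual inhibition rating at 15 days: ++ >80%, + 50-80%, − <50%.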

Chenopodium album [2] = assay: Herbicidal activity against Chenopodium album assessed as growth inhibition at 150 g ai/ha applied as pre-emergence treatment 24 hr after weeds seeds sowing under green house conditions measured 15 days post compound treatment; format: functional; conditions: read-out: GI
Method in brief: (§2)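 Pre-emergence spray applied 24 h after sowing weeds in pots in a greenhouse. Clay soil: pH 6.5, 1.6% organic matter, 37.3% clay, CEC 12.1 cmol/kg. Formulation: 100 g/L emulsified concentrate (DMF solvent, TW-80 emulsifier) diluted with water to 150 g ai/ha. Untreated and DMF-treated controls. Growth inhibition judged visually at 15 days: ++ >80%, + 50-80%, − <50%.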

Echinochloa crus-galli [3] = assay: Herbicidal activity against Echinochloa crus-galli (barnyard grass) assessed as growth inhibition at 150 g ai/ha applied as pre-emergence treatment 24 hr after weeds seeds sowing under green house conditions measured 15 days post compound treatment; format: functional; conditions: read-out: GI; method in brief: as §2
Brassica juncea [4] = assay: Herbicidal activity against Brassica juncea assessed as growth inhibition at 150 g ai/ha applied as pre-emergence treatment 24 hr after weeds seeds sowing under green house conditions measured 15 days post compound treatment; format: functional; conditions: read-out: GI; method in brief: as §2
Echinochloa crus-galli [5] = assay: Herbicidal activity against Echinochloa crus-galli (barnyard grass) assessed as growth inhibition at 150 g ai/ha applied as post-emergence treatment under green house conditions measured 15 days post compound treatment; format: functional; conditions: 360 h, read-out: GI
Method in brief: (§3)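 Monocot weeds grown in pots in a greenhouse and sprayed post-emergence at the one-leaf stage. Clay soil: pH 6.5, 1.6% organic matter, 37.3% clay, CEC 12.1 cmol/kg. Formulation: 100 g/L emulsified concentrate (DMF, TW-80) diluted with water to 150 g ai/ha. Untreated and DMF controls included. Growth inhibition scored visually after 15 days: ++ >80%, + 50-80%, − <50%.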

Brassica juncea [6] = assay: Herbicidal activity against Brassica juncea assessed as growth inhibition at 150 g ai/ha applied as post-emergence treatment under green house conditions measured 15 days post compound treatment; format: functional; conditions: 360 h, read-out: GI; method in brief: as §1
Amaranthus retroflexus [7] = assay: Herbicidal activity against Amaranthus retroflexus assessed as growth inhibition at 150 g ai/ha applied as pre-emergence treatment 24 hr after weeds seeds sowing under green house conditions measured 15 days post compound treatment; format: functional; conditions: read-out: GI; method in brief: as §2
Setaria viridis [8] = assay: Herbicidal activity against Setaria viridis (green foxtail) assessed as growth inhibition at 150 g ai/ha applied as post-emergence treatment under green house conditions measured 15 days post compound treatment; format: functional; conditions: 360 h, read-out: GI; method in brief: as §3
Chenopodium album [9] = assay: Herbicidal activity against Chenopodium album assessed as growth inhibition at 150 g ai/ha applied as post-emergence treatment under green house conditions measured 15 days post compound treatment; format: functional; conditions: 360 h, read-out: GI; method in brief: as §1
Setaria viridis [10] = assay: Herbicidal activity against Setaria viridis (green foxtail) assessed as growth inhibition at 150 g ai/ha applied as pre-emergence treatment 24 hr after weeds seeds sowing under green house conditions measured 15 days post compound treatment; format: functional; conditions: read-out: GI; method in brief: as §2
Digitaria sanguinalis [11] = assay: Herbicidal activity against Digitaria sanguinalis (hairy crabgrass) assessed as growth inhibition at 150 g ai/ha applied as pre-emergence treatment 24 hr after weeds seeds sowing under green house conditions measured 15 days post compound treatment; format: functional; conditions: read-out: GI; method in brief: as §2
[12] = target: T1, Acetolactate synthase, chloroplastic (Arabidopsis thaliana, UniProt P17597); assay: Inhibition of wild type Arabidopsis thaliana acetohydroxyacid synthase
T1 sequence (P17597 whole entry): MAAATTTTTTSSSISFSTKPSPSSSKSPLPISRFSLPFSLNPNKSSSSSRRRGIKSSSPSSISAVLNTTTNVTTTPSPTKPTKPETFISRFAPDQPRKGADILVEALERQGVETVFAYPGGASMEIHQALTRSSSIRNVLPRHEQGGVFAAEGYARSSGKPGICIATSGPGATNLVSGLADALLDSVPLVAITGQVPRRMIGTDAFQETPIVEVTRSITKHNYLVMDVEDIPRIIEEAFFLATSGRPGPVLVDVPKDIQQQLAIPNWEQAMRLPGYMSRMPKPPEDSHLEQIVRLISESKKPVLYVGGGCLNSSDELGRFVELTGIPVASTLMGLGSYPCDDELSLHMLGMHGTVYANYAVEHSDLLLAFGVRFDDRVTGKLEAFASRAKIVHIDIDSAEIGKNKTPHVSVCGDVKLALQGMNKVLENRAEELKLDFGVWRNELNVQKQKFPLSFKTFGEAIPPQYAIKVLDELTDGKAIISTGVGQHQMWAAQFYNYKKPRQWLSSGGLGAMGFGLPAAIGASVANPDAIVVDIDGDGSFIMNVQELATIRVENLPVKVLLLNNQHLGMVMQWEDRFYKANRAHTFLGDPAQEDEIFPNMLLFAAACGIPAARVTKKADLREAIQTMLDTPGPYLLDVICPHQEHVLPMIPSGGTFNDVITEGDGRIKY

Digitaria sanguinalis [13] = assay: Herbicidal activity against Digitaria sanguinalis (hairy crabgrass) assessed as growth inhibition at 150 g ai/ha applied as post-emergence treatment under green house conditions measured 15 days post compound treatment; format: functional; conditions: 360 h, read-out: GI; method in brief: as §3

| Ki [12] [µM] | SMILES | inhibition of growth at 150 g/ha (Amaranthus retroflexus [1]) [%] | inhibition of growth at 150 g/ha (Chenopodium album [2]) [%] | inhibition of growth at 150 g/ha (Echinochloa crus-galli [3]) [%] | inhibition of growth at 150 g/ha (Brassica juncea [4]) [%] | inhibition of growth at 150 g/ha (Echinochloa crus-galli [5]) [%] | inhibition of growth at 150 g/ha (Brassica juncea [6]) [%] | inhibition of growth at 150 g/ha (Amaranthus retroflexus [7]) [%] | inhibition of growth at 150 g/ha (Setaria viridis [8]) [%] | inhibition of growth at 150 g/ha (Chenopodium album [9]) [%] | inhibition of growth at 150 g/ha (Setaria viridis [10]) [%] | inhibition of growth at 150 g/ha (Digitaria sanguinalis [11]) [%] | inhibition of growth at 150 g/ha (Digitaria sanguinalis [13]) [%] |
| --- | --- | --- | --- | --- | --- | --- | --- | --- | --- | --- | --- | --- | --- |
| 1660 | CCCn1nc(C)c2cccc(Oc3nc(OC)cc(OC)n3)c2c1=O | > 80 | < 50 | < 50 | < 50 | 50 | 50 | < 50 | 50 | 50 | < 50 | < 50 | 50 |
| 1560 | COc1cc(OC)nc(Oc2cccc3c(C)nn(CC(=O)OC(C)(C)C)c(=O)c23)n1 | < 50 | < 50 | < 50 | < 50 | < 50 | < 50 | < 50 | < 50 | < 50 | < 50 | < 50 | < 50 |
| 778 | COc1cc(OC)nc(Oc2cccc3c(C)nn(CC4OCCO4)c(=O)c23)n1 | > 80 | < 50 | < 50 | < 50 | 50 | 50 | < 50 | > 80 | 50 | < 50 | < 50 | 50 |
| 637 | COc1cc(OC)nc(Oc2cccc3c(C)nn(Cc4ccc(C)cc4)c(=O)c23)n1 | < 50 | < 50 | < 50 | < 50 | < 50 | < 50 | < 50 | < 50 | < 50 | < 50 | < 50 | < 50 |
| 262 | COc1cc(OC)nc(Oc2cccc3c(C)nn(Cc4ccccc4C)c(=O)c23)n1 | > 80 | < 50 | < 50 | < 50 | < 50 | 50 | < 50 | 50 | 50 | < 50 | < 50 | < 50 |
| 441 | CCCCn1nc(C)c2cccc(Oc3nc(OC)cc(OC)n3)c2c1=O | > 80 | < 50 | < 50 | < 50 | 50 | 50 | < 50 | 50 | > 80 | < 50 | < 50 | < 50 |

The remaining lines, values behind:

| SMILES | Ki [12] [µM] | inhibition of growth at 150 g/ha (Amaranthus retroflexus [1]) [%] | inhibition of growth at 150 g/ha (Chenopodium album [2]) [%] | inhibition of growth at 150 g/ha (Echinochloa crus-galli [3]) [%] | inhibition of growth at 150 g/ha (Brassica juncea [4]) [%] | inhibition of growth at 150 g/ha (Echinochloa crus-galli [5]) [%] | inhibition of growth at 150 g/ha (Brassica juncea [6]) [%] | inhibition of growth at 150 g/ha (Amaranthus retroflexus [7]) [%] | inhibition of growth at 150 g/ha (Setaria viridis [8]) [%] | inhibition of growth at 150 g/ha (Chenopodium album [9]) [%] | inhibition of growth at 150 g/ha (Setaria viridis [10]) [%] | inhibition of growth at 150 g/ha (Digitaria sanguinalis [11]) [%] | inhibition of growth at 150 g/ha (Digitaria sanguinalis [13]) [%] |
| --- | --- | --- | --- | --- | --- | --- | --- | --- | --- | --- | --- | --- | --- |
| CCc1ccc(C(=O)n2nc(C)c3cccc(Oc4nc(OC)cc(OC)n4)c3c2=O)cc1 | 710 | > 80 | < 50 | < 50 | < 50 | 50 | 50 | < 50 | 50 | 50 | < 50 | < 50 | < 50 |
| COc1cc(OC)nc(Oc2cccc3c(C)nn(Cc4ccc(Br)cc4)c(=O)c23)n1 | 310 | < 50 | < 50 | < 50 | < 50 | < 50 | < 50 | < 50 | < 50 | < 50 | < 50 | < 50 | < 50 |
| COc1cc(OC)nc(Oc2cccc3c(C)nn(Cc4ccc(Cl)cc4)c(=O)c23)n1 | 203 | < 50 | < 50 | < 50 | < 50 | < 50 | < 50 | < 50 | < 50 | < 50 | < 50 | < 50 | < 50 |
| COc1cc(OC)nc(Oc2cccc3c(C)nn(Cc4cc(C)ccc4[N+](=O)[O-])c(=O)c23)n1 | 310 | > 80 | < 50 | < 50 | < 50 | 50 | 50 | < 50 | 50 | 50 | < 50 | < 50 | < 50 |
| COc1cc(OC)nc(Oc2cccc3c(C)nn(Cc4ccccc4Cl)c(=O)c23)n1 | 210 | < 50 | < 50 | < 50 | < 50 | < 50 | < 50 | < 50 | < 50 | < 50 | < 50 | < 50 | < 50 |
| COc1cc(OC)nc(Oc2cccc3c(C)nn(Cc4cccc(Cl)c4)c(=O)c23)n1 | 216 | > 80 | < 50 | < 50 | < 50 | 50 | 50 | < 50 | < 50 | 50 | < 50 | < 50 | < 50 |
| CO/N=C(/C)c1cccc(Oc2nc(OC)cc(OC)n2)c1C(=O)OC [PYRIMINOBAC-METHYL] | 49 | > 80 | < 50 | < 50 | < 50 | > 80 |  | < 50 |  | > 80 | < 50 | < 50 | > 80 |

Source: ChEMBL document CHEMBL3046448, “Design and syntheses of novel phthalazin-1(2H)-one derivatives as acetohydroxyacid synthase inhibitors” (J Agric Food Chem, 2006)
